How the values were obtained:
[1] = biological target: Voltage-gated inwardly rectifying potassium channel KCNH2 (Homo sapiens, UniProt Q12809); assay: Inhibition of human Erg
HEK293 = assay: Selectivity ratio of IC50 for mu-opioid receptor overexpressed in human HEK293 cells to IC50 for delta-opioid receptor overexpressed in human HEK293 cells; assay type: cell-based
[2] = biological target: Delta-type opioid receptor (Homo sapiens, UniProt P41143); assay: Displacement of [I125]deltorphin from delta-opioid receptor overexpressed in human HEK293 cells; assay type: cell-based
Delta-type opioid receptor, sequence (P41143 whole entry): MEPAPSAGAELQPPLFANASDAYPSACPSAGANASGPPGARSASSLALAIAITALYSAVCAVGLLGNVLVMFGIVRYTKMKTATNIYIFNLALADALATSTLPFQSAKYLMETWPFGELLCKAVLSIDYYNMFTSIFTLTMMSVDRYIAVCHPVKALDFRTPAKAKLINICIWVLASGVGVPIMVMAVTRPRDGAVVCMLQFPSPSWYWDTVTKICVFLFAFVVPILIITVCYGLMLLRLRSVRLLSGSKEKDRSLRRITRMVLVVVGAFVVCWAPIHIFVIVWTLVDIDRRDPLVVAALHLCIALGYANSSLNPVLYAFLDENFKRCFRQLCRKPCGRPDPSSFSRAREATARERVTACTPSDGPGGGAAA

[3] = Intrinsic clearance in human liver microsomes; assay type: ADME, Microsome; settings: read-out: CLH
MDR1 (P-gp), human = assay: Apparent permeability across apical to basolateral side in MDCK cells transfected with human MDR1 gene; assay type: ADME, cell-based, Canis lupus familiaris; settings: dog
Outline: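 Transport assay on MDCK cell monolayers transfected with the human MDR1 gene; flux measured in the apical-to-basolateral direction.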

Voltage-gated inwardly rectifying potassium channel KCNH2, sequence (Q12809 whole entry): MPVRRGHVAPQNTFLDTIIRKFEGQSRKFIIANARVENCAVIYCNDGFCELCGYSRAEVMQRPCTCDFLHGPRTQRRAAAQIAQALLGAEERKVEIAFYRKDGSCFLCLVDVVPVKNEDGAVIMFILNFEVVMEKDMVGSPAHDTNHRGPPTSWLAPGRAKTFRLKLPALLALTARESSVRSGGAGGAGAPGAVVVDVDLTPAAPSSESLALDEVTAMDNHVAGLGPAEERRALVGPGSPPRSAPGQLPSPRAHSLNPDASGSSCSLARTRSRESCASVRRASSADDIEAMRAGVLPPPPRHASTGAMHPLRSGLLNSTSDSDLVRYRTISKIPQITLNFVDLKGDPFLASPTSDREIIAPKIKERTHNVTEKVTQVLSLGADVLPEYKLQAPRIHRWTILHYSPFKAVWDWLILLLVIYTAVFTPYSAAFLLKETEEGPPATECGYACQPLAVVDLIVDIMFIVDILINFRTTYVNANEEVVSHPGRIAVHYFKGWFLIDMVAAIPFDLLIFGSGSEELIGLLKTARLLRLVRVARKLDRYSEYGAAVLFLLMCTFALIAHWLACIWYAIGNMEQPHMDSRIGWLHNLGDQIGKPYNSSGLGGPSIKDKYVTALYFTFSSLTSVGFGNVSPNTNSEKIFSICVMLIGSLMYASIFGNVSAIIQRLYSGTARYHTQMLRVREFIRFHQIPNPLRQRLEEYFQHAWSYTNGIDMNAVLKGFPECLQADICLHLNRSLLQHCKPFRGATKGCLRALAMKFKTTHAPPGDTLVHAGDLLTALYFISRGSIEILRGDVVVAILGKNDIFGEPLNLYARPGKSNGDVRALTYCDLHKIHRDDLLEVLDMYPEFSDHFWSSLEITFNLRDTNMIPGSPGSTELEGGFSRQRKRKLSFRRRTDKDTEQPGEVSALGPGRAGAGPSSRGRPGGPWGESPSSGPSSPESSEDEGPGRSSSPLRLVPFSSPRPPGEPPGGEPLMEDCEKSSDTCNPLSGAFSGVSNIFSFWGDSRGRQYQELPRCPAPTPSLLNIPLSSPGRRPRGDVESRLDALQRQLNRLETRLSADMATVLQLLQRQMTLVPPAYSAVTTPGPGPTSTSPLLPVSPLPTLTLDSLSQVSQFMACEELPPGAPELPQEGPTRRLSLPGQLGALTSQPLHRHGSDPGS

Row | SMILES | IC50 [1] [nM] | Ratio IC50 (HEK293) | IC50 [2] [nM] | microsomal CLint [3] [µL/min/mg] | Papp A→B (MDR1 (P-gp), human) [×10⁻⁶ cm/s]
1 | CCOC(=O)Nc1cccc([C@@H](c2ccc(C(=O)N(CC)CC)cc2)N2CCN(Cc3cscn3)CC2)c1 | 5400 | 6200 | 0.071 | 210 | < 0.1
2 | CCOC(=O)Nc1cccc([C@@H](c2ccc(C(=O)N(C)CC)cc2)N2CCN(Cc3c[nH]c(C)n3)CC2)c1 | > 33000 | > 12000 | 0.7 | < 4 | < 0.1
3 | CCN(C)C(=O)c1ccc([C@H](c2cccc(NC(=O)C3CC3)c2)N2CCN(CCCOC)CC2)cc1 | 13000 | 33 | 23 | < 4 | –
4 | CN(CCO)C(=O)c1ccc([C@H](c2cccc(NC(=O)C3CC3)c2)N2CCN(Cc3ccc(F)cc3)CC2)cc1 | 15000 | 11000 | 0.27 | 36 | < 0.1
5 | CCN(CC)C(=O)c1ccc([C@H](c2cccc(NC(=O)C3CC3)c2)N2CCN(CCOC)CC2)cc1 | > 30000 | > 9400 | 1.1 | 26 | < 0.1
6 | CCN(CC)C(=O)c1ccc([C@H](c2cccc(NC(=O)OC)c2)N2CCN(Cc3cccnc3)CC2)cc1 | – | – | – | 110 | 0.3
7 | CCN(C)C(=O)c1ccc([C@H](c2ccccn2)N2CCN(Cc3ccccn3)CC2)cc1 | > 33000 | > 1900 | 5.2 | 20 | 0.25
8 | CCN(CC)C(=O)c1ccc([C@H](c2cccc(NC(=O)C3CC3)c2)N2CCN(Cc3ccccn3)CC2)cc1 | 20000 | > 120000 | 0.068 | 260 | –
9 | CCN(C)C(=O)c1ccc([C@H](c2cccc(NC(=O)C3CC3)c2)N2CCN(Cc3nc(C)cs3)CC2)cc1 | 18000 | < 100 | > 100 | 160 | –
10 | CCOC(=O)Nc1ccccc1[C@@H](c1ccc(C(=O)N(CC)CC)cc1)N1CCN(Cc2ccccn2)CC1 | 9900 | > 6000 | 1.4 | 650 | 0.43
11 | CCOC(=O)Nc1cccc([C@@H](c2ccc(C(=O)N(C)CC)cc2)N2CCN(Cc3nc[nH]c3C)CC2)c1 | > 33000 | 14000 | 0.26 | 17 | < 0.1
12 | CCN(C)C(=O)c1ccc([C@H](c2cccnc2)N2CCN(Cc3ccccn3)CC2)cc1 | 13000 | > 5100 | 2 | 33 | 0.12
13 | CCOC(=O)Nc1ccccc1[C@@H](c1ccc(C(=O)N(CC)CC)cc1)N1CCN(Cc2cscn2)CC1 | – | – | – | 430 | < 0.1
14 | CCN(C)C(=O)c1ccc([C@H](c2cccc(NC(=O)C3CCC3)c2)N2CCN(Cc3cccnc3)CC2)cc1 | 28000 | > 1500 | 6.6 | 85 | < 0.1
15 | CCN(CC)C(=O)c1ccc([C@H](c2cccc(NC(=O)OC)c2)N2CCN(Cc3cncs3)CC2)cc1 | – | – | 0.35 | 100 | 0.22
16 | CCN(CC)C(=O)c1ccc([C@H](c2cccc(NC(=O)C3CC3)c2)N2CCN(Cc3ccc(F)cc3)CC2)cc1 | 11000 | 5200 | 0.29 | 150 | < 0.1
17 | CCOC(=O)Nc1ccc([C@@H](c2ccc(C(=O)N(CC)CC)cc2)N2CCN(Cc3cscn3)CC2)cc1 | 7300 | 2700 | 1.3 | 21 | 0.13
18 | CCOC(=O)Nc1cccc([C@@H](c2ccc(C(=O)N3CCC3)cc2)N2CCN(Cc3cccnc3)CC2)c1 | 11000 | > 2200 | 4.1 | 53 | 0.18
19 | CCN(C)C(=O)c1ccc([C@H](c2cccnc2)N2CCN(Cc3cscn3)CC2)cc1 | – | – | 4.7 | 40 | < 0.1
20 | CCN(C)C(=O)c1ccc([C@H](c2cccc(NC(=O)OC)c2)N2CCN(Cc3cscn3)CC2)cc1 | 17000 | 15000 | 0.094 | 38 | 0.12
21 | O=C(Nc1cccc([C@@H](c2ccc(C(=O)N3CCC3)cc2)N2CCN(Cc3ccc(F)cc3)CC2)c1)C1CC1 | 3600 | 480 | 0.9 | 49 | < 0.1
